# In ChEMBL document CHEMBL1687776, “Origin and molecular evolution of the determinant of methicillin resistance in staphylococci” (2010):
# Tests used:
# Staphylococcus vitulinus [1] = test: Antibacterial activity against mecA-negative Staphylococcus vitulinus SVMN02 by agar dilution method; type: functional; conditions: Mammaliicoccus vitulinus
# In short: (§1)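 MIC by agar dilution on Mueller-Hinton agar per CLSI guidance; resistance judged against CLSI breakpoints. Strains were animal or food isolates (type strains for S. sciuri subspecies), typed by hsp60 and/or sodA sequencing; mecA homologue carriage checked by PCR with degenerate primers. Agents tested: oxacillin, ampicillin, ceftizoxime, ceftriaxone, cefoxitin.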
# Mammaliicoccus lentus = test: Antibacterial activity against mecA-negative Staphylococcus lentus ATCC 29070T by agar dilution method; type: functional
# In short: (§2)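 MIC by agar dilution on Mueller-Hinton agar following CLSI guidelines. Resistance was assigned using CLSI breakpoints. Agents tested were oxacillin, ampicillin, ceftizoxime, ceftriaxone and cefoxitin. Strains were from animal or food sources and identified by hsp60 and/or sodA sequencing. mecA absence was assessed by PCR with degenerate primers for mecA and its homologues.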
# [2] = tested on: Staphylococcus fleurettii; test: Antibacterial activity against mecA-negative Staphylococcus fleurettii SFMN01 by agar dilution method; type: functional; conditions: Mammaliicoccus fleurettii; in short: as §2
# [3] = Antibacterial activity against mecA-positive Staphylococcus sciuri subsp. carnaticus ATCC 700058T by agar dilution method; conditions: Mammaliicoccus sciuri
# Staphylococcus vitulinus [4] = test: Antibacterial activity against mecA-negative Staphylococcus vitulinus SVMN01 (ATCC 51145T) by agar dilution method; type: functional; conditions: Mammaliicoccus vitulinus; in short: as §2
# [5] = tested on: Staphylococcus fleurettii; test: Antibacterial activity against methicillin-resistant mecA-positive Staphylococcus fleurettii SFMP04 by agar dilution method; type: functional; conditions: Mammaliicoccus fleurettii; in short: as §1
# Staphylococcus vitulinus [6] = test: Antibacterial activity against methicillin-resistant mecA-positive Staphylococcus vitulinus SVMP06 by agar dilution method; type: functional; conditions: Mammaliicoccus vitulinus; in short: as §1
# Staphylococcus vitulinus [7] = test: Antibacterial activity against mecA-negative Staphylococcus vitulinus SVMN08 by agar dilution method; type: functional; conditions: Mammaliicoccus vitulinus; in short: as §2
# Staphylococcus vitulinus [8] = test: Antibacterial activity against mecA-negative Staphylococcus vitulinus SVMN09 by agar dilution method; type: functional; conditions: Mammaliicoccus vitulinus; in short: as §1
# Staphylococcus vitulinus [9] = test: Antibacterial activity against methicillin-resistant mecA-positive Staphylococcus vitulinus SVMP04 by agar dilution method; type: functional; conditions: Mammaliicoccus vitulinus; in short: as §1
# Staphylococcus vitulinus [10] = test: Antibacterial activity against mecA-negative Staphylococcus vitulinus SVMN10 by agar dilution method; type: functional; conditions: Mammaliicoccus vitulinus; in short: as §2
# Staphylococcus vitulinus [11] = test: Antibacterial activity against mecA-negative Staphylococcus vitulinus SVMN05 by agar dilution method; type: functional; conditions: Mammaliicoccus vitulinus; in short: as §1
# [12] = tested on: Staphylococcus fleurettii; test: Antibacterial activity against methicillin-resistant mecA-positive Staphylococcus fleurettii SFMP02 by agar dilution method; type: functional; conditions: Mammaliicoccus fleurettii; in short: as §1
# [13] = tested on: Staphylococcus fleurettii; test: Antibacterial activity against methicillin-resistant mecA-positive Staphylococcus fleurettii SFMP07 by agar dilution method; type: functional; conditions: Mammaliicoccus fleurettii; in short: as §1
# Staphylococcus vitulinus [14] = test: Antibacterial activity against methicillin-resistant mecA-positive Staphylococcus vitulinus SVMP01 by agar dilution method; type: functional; conditions: Mammaliicoccus vitulinus; in short: as §1
# [15] = tested on: Staphylococcus fleurettii; test: Antibacterial activity against methicillin-resistant mecA-positive Staphylococcus fleurettii SFMP08 by agar dilution method; type: functional; conditions: Mammaliicoccus fleurettii; in short: as §1
# [16] = tested on: Staphylococcus fleurettii; test: Antibacterial activity against methicillin-resistant mecA-positive Staphylococcus fleurettii SFMP06 by agar dilution method; type: functional; conditions: Mammaliicoccus fleurettii; in short: as §1
# Staphylococcus vitulinus [17] = test: Antibacterial activity against mecA-negative Staphylococcus vitulinus SVMN13 by agar dilution method; type: functional; conditions: Mammaliicoccus vitulinus; in short: as §2
# Staphylococcus vitulinus [18] = test: Antibacterial activity against mecA-negative Staphylococcus vitulinus SVMN12 by agar dilution method; type: functional; conditions: Mammaliicoccus vitulinus; in short: as §1
# [19] = tested on: Staphylococcus fleurettii; test: Antibacterial activity against methicillin-resistant mecA-positive Staphylococcus fleurettii SFMP05 by agar dilution method; type: functional; conditions: Mammaliicoccus fleurettii; in short: as §1
# Staphylococcus vitulinus [20] = test: Antibacterial activity against methicillin-resistant mecA-positive Staphylococcus vitulinus SVMP03 by agar dilution method; type: functional; conditions: Mammaliicoccus vitulinus; in short: as §1
# Staphylococcus vitulinus [21] = test: Antibacterial activity against mecA-negative Staphylococcus vitulinus SVMN11 by agar dilution method; type: functional; conditions: Mammaliicoccus vitulinus; in short: as §1
# Staphylococcus vitulinus [22] = test: Antibacterial activity against methicillin-resistant mecA-positive Staphylococcus vitulinus SVMP05 by agar dilution method; type: functional; conditions: Mammaliicoccus vitulinus; in short: as §1
# [23] = tested on: Staphylococcus fleurettii; test: Antibacterial activity against mecA-negative Staphylococcus fleurettii SFMN02 by agar dilution method; type: functional; conditions: Mammaliicoccus fleurettii; in short: as §2
# [24] = Antibacterial activity against methicillin-resistant mecA-positive Staphylococcus sciuri subsp. sciuri ATCC 29062T by agar dilution method; type: functional; conditions: Mammaliicoccus sciuri; in short: as §1
# [25] = tested on: Staphylococcus fleurettii; test: Antibacterial activity against methicillin-resistant mecA-positive Staphylococcus fleurettii SFMP03 by agar dilution method; type: functional; conditions: Mammaliicoccus fleurettii; in short: as §1
# Staphylococcus vitulinus [26] = test: Antibacterial activity against mecA-negative Staphylococcus vitulinus SVMN06 by agar dilution method; type: functional; conditions: Mammaliicoccus vitulinus; in short: as §1
# [27] = Antibacterial activity against methicillin-resistant mecA-positive Staphylococcus sciuri subsp. rodentium ATCC 700061T by agar dilution method; type: functional; conditions: Mammaliicoccus sciuri; in short: as §1
# Staphylococcus vitulinus [28] = test: Antibacterial activity against mecA-negative Staphylococcus vitulinus SVMN14 by agar dilution method; type: functional; conditions: Mammaliicoccus vitulinus; in short: as §1
# [29] = tested on: Staphylococcus fleurettii; test: Antibacterial activity against methicillin-resistant mecA-positive Staphylococcus fleurettii SFMP01(CCUG 43834T) by agar dilution method; type: functional; conditions: Mammaliicoccus fleurettii; in short: as §1
# Staphylococcus vitulinus [30] = test: Antibacterial activity against mecA-negative Staphylococcus vitulinus SVMN04 by agar dilution method; type: functional; conditions: Mammaliicoccus vitulinus; in short: as §1
# Staphylococcus vitulinus [31] = test: Antibacterial activity against mecA-negative Staphylococcus vitulinus SVMN07 by agar dilution method; type: functional; conditions: Mammaliicoccus vitulinus; in short: as §1
# Staphylococcus vitulinus [32] = test: Antibacterial activity against mecA-negative Staphylococcus vitulinus SVMN03 by agar dilution method; type: functional; conditions: Mammaliicoccus vitulinus; in short: as §2
# Staphylococcus vitulinus [33] = test: Antibacterial activity against methicillin-resistant mecA-positive Staphylococcus vitulinus SVMP02 by agar dilution method; type: functional; conditions: Mammaliicoccus vitulinus; in short: as §1
Compound,MIC (Staphylococcus vitulinus [1]) [µg/mL],MIC (Mammaliicoccus lentus) [µg/mL],MIC [2] [µg/mL],MIC [3] [µg/mL],MIC (Staphylococcus vitulinus [4]) [µg/mL],MIC [5] [µg/mL],MIC (Staphylococcus vitulinus [6]) [µg/mL],MIC (Staphylococcus vitulinus [7]) [µg/mL],MIC (Staphylococcus vitulinus [8]) [µg/mL],MIC (Staphylococcus vitulinus [9]) [µg/mL],MIC (Staphylococcus vitulinus [10]) [µg/mL],MIC (Staphylococcus vitulinus [11]) [µg/mL],MIC [12] [µg/mL],MIC [13] [µg/mL],MIC (Staphylococcus vitulinus [14]) [µg/mL],MIC [15] [µg/mL],MIC [16] [µg/mL],MIC (Staphylococcus vitulinus [17]) [µg/mL],MIC (Staphylococcus vitulinus [18]) [µg/mL],MIC [19] [µg/mL],other results
CO/N=C(\C(=O)N[C@@H]1C(=O)N2C(C(=O)O)=CCS[C@H]12)c1csc(N)n1 [CEFTIZOXIME],1,1,2,2,4,64,0.5,0.25,0.5,0.5,0.25,0.5,32,4,0.5,32,32,0.25,0.5,4,MIC (Staphylococcus vitulinus [20]): 0.5 µg/mL; MIC (Staphylococcus vitulinus [21]): 1 µg/mL; MIC (Staphylococcus vitulinus [22]): 1 µg/mL; MIC [23]: 2 µg/mL; MIC [24]: 2 µg/mL; MIC [25]: 128 µg/mL; MIC (Staphylococcus vitulinus [26]): 0.5 µg/mL; MIC [27]: 2 µg/mL; MIC (Staphylococcus vitulinus [28]): 0.5 µg/mL; MIC [29]: 32 µg/mL; MIC (Staphylococcus vitulinus [30]): 0.5 µg/mL; MIC (Staphylococcus vitulinus [31]): 0.5 µg/mL; MIC (Staphylococcus vitulinus [32]): 0.25 µg/mL; MIC (Staphylococcus vitulinus [33]): 0.5 µg/mL
CO/N=C(\C(=O)N[C@@H]1C(=O)N2C(C(=O)O)=C(CSc3nc(=O)c(O)nn3C)CS[C@H]12)c1csc(N)n1 [CEFTRIAXONE],4,2,4,8,8,64,2,0.25,2,2,1,1,16,8,4,16,32,1,1,8,MIC (Staphylococcus vitulinus [20]): 4 µg/mL; MIC (Staphylococcus vitulinus [21]): 4 µg/mL; MIC (Staphylococcus vitulinus [22]): 4 µg/mL; MIC [23]: 4 µg/mL; MIC [24]: 8 µg/mL; MIC [25]: 64 µg/mL; MIC (Staphylococcus vitulinus [26]): 4 µg/mL; MIC [27]: 8 µg/mL; MIC (Staphylococcus vitulinus [28]): 2 µg/mL; MIC [29]: 16 µg/mL; MIC (Staphylococcus vitulinus [30]): 2 µg/mL; MIC (Staphylococcus vitulinus [31]): 2 µg/mL; MIC (Staphylococcus vitulinus [32]): 1 µg/mL; MIC (Staphylococcus vitulinus [33]): 2 µg/mL
Cc1onc(-c2ccccc2)c1C(=O)N[C@@H]1C(=O)N2[C@@H]1SC(C)(C)[C@@H]2C(=O)O [OXACILLIN],0.5,0.5,0.5,1,0.5,128,0.5,0.5,0.5,0.5,0.5,0.25,8,8,0.5,64,64,0.5,0.5,32,MIC (Staphylococcus vitulinus [20]): 0.5 µg/mL; MIC (Staphylococcus vitulinus [21]): 0.5 µg/mL; MIC (Staphylococcus vitulinus [22]): 0.5 µg/mL; MIC [23]: 0.5 µg/mL; MIC [24]: 0.5 µg/mL; MIC [25]: 128 µg/mL; MIC (Staphylococcus vitulinus [26]): 0.5 µg/mL; MIC [27]: 0.5 µg/mL; MIC (Staphylococcus vitulinus [28]): 0.5 µg/mL; MIC [29]: 64 µg/mL; MIC (Staphylococcus vitulinus [30]): 0.5 µg/mL; MIC (Staphylococcus vitulinus [31]): 0.5 µg/mL; MIC (Staphylococcus vitulinus [32]): 0.5 µg/mL; MIC (Staphylococcus vitulinus [33]): 0.5 µg/mL
